# How the values were obtained:
# Format in all cases: functional
# HCT-116 = test: Growth inhibition of human HCT116 cells at 10 uM after 48 hrs by coulter counter method; conditions: HCT-116, 48 h, read-out: GI
# Summary of the method: (§1)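 Single high-dose NCI 60-cell-line panel screen across nine tumor subpanels. Test solutions (0.2 mL) were added in duplicate to wells holding 1.8 mL of culture at 6 × 10⁴ cells/mL. Controls got PBS and DMSO at identical dilutions. Incubation was 48 h at 37 °C in humidified 5% CO₂. Cells were diluted 10-fold in saline, Coulter-counted and dilution-corrected. Results were expressed as percent growth inhibition versus control.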
# [1] = Growth inhibition of human […] cells at 10 uM after 48 hrs by coulter counter method; conditions: read-out: GI; summary of the method: as §1
# 786-0 = test: Growth inhibition of human 786-0 cells at 10 uM after 48 hrs by coulter counter method; conditions: 786-0, 48 h, read-out: GI; summary of the method: as §1
# UACC-62 = test: Growth inhibition of human UACC62 cells at 10 uM after 48 hrs by coulter counter method; conditions: UACC-62, 48 h, read-out: GI; summary of the method: as §1
# NCI-H23 = test: Growth inhibition of human NCI-H23 cells at 10 uM after 48 hrs by coulter counter method; conditions: NCI-H23, 48 h, read-out: GI; summary of the method: as §1
# SNB-75 = test: Growth inhibition of human SNB75 cells at 10 uM after 48 hrs by coulter counter method; conditions: SNB-75, 48 h, read-out: GI; summary of the method: as §1
# SK-MEL-28 = test: Growth inhibition of human SK-MEL-28 cells at 10 uM after 48 hrs by coulter counter method; conditions: SK-MEL-28, 48 h, read-out: GI; summary of the method: as §1
# MDA-MB-468 = test: Growth inhibition of human MDA-MB-468 cells at 10 uM after 48 hrs by coulter counter method; conditions: MDA-MB-468, 48 h, read-out: GI; summary of the method: as §1
# PC-3 = test: Growth inhibition of human PC3 cells at 10 uM after 48 hrs by coulter counter method; conditions: PC-3, 48 h, read-out: GI; summary of the method: as §1
# CAKI-1 = test: Growth inhibition of human Caki1 cells at 10 uM after 48 hrs by coulter counter method; conditions: CAKI-1, 48 h, read-out: GI; summary of the method: as §1
# [2] = Growth inhibition of human Hs 578T cells at 10 uM after 48 hrs by coulter counter method; conditions: read-out: GI; summary of the method: as §1
# HOP-92 = test: Growth inhibition of human HOP92 cells at 10 uM after 48 hrs by coulter counter method; conditions: HOP-92, 48 h, read-out: GI; summary of the method: as §1
# UO-31 = test: Growth inhibition of human UO31 cells at 10 uM after 48 hrs by coulter counter method; conditions: UO-31, 48 h, read-out: GI; summary of the method: as §1
# M14 = test: Growth inhibition of human M14 cells at 10 uM after 48 hrs by coulter counter method; conditions: M14, 48 h, read-out: GI; summary of the method: as §1
# HL-60(TB) = test: Growth inhibition of human HL-60(TB) cells at 10 uM after 48 hrs by coulter counter method; conditions: HL-60, 48 h, read-out: GI
# Summary of the method: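 Part of the NCI 60-cell-line single-high-dose panel. Cells were seeded at 6 × 10⁴ cells/mL with test solution in duplicate wells, alongside PBS/DMSO controls at identical dilutions. Plates were held 48 h at 37 °C in a humidified 5% CO₂ incubator. Cells were then diluted 10-fold in saline and counted by Coulter counter, with counts corrected for dilution. Results are percent growth of treated cells, reported as GI %.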
# OVCAR-8 = test: Growth inhibition of human OVCAR8 cells at 10 uM after 48 hrs by coulter counter method; conditions: OVCAR-8, 48 h, read-out: GI; summary of the method: as §1
# KM12 = test: Growth inhibition of human KM12 cells at 10 uM after 48 hrs by coulter counter method; conditions: KM12, 48 h, read-out: GI; summary of the method: as §1
# NCI-H226 = test: Growth inhibition of human NCI-H226 cells at 10 uM after 48 hrs by coulter counter method; conditions: NCI-H226, 48 h, read-out: GI; summary of the method: as §1
# OVCAR-4 = test: Growth inhibition of human OVCAR4 cells at 10 uM after 48 hrs by coulter counter method; conditions: OVCAR-4, 48 h, read-out: GI; summary of the method: as §1
# IGROV-1 = test: Growth inhibition of human IGROV1 cells at 10 uM after 48 hrs by coulter counter method; conditions: IGROV-1, 48 h, read-out: GI; summary of the method: as §1
# A549 = test: Growth inhibition of human A549 cells at 10 uM after 48 hrs by coulter counter method; conditions: A549, 48 h, read-out: GI; summary of the method: as §1
# SK-OV-3 = test: Growth inhibition of human SKOV3 cells at 10 uM after 48 hrs by coulter counter method; conditions: SK-OV-3, 48 h, read-out: GI; summary of the method: as §1
# MDA-MB-231 = test: Growth inhibition of human MDA-MB-231 cells at 10 uM after 48 hrs by coulter counter method; conditions: MDA-MB-231, 48 h, read-out: GI; summary of the method: as §1
# K562 = test: Growth inhibition of human K562 cells at 10 uM after 48 hrs by coulter counter method; conditions: K562, 48 h, read-out: GI; summary of the method: as §1
# MOLT-4 = test: Growth inhibition of human MOLT4 cells at 10 uM after 48 hrs by coulter counter method; conditions: MOLT-4, 48 h, read-out: GI; summary of the method: as §1
# COLO 205 = test: Growth inhibition of human COLO205 cells at 10 uM after 48 hrs by coulter counter method; conditions: COLO 205, 48 h, read-out: GI; summary of the method: as §1
# SN12C = test: Growth inhibition of human SN12C cells at 10 uM after 48 hrs by coulter counter method; conditions: read-out: GI; summary of the method: as §1
# SF-268 = test: Growth inhibition of human SF268 cells at 10 uM after 48 hrs by coulter counter method; conditions: SF-268, 48 h, read-out: GI; summary of the method: as §1
# U-251 = test: Growth inhibition of human U251 cells at 10 uM after 48 hrs by coulter counter method; conditions: U-251, 48 h, read-out: GI; summary of the method: as §1
# MCF7 = test: Growth inhibition of human MCF7 cells at 10 uM after 48 hrs by coulter counter method; conditions: MCF7, 48 h, read-out: GI; summary of the method: as §1
# T47D = test: Growth inhibition of human T47D cells at 10 uM after 48 hrs by coulter counter method; conditions: read-out: GI; summary of the method: as §1
# SF-539 = test: Growth inhibition of human SF539 cells at 10 uM after 48 hrs by coulter counter method; conditions: SF-539, 48 h, read-out: GI; summary of the method: as §1
# SK-MEL-2 = test: Growth inhibition of human SK-MEL-2 cells at 10 uM after 48 hrs by coulter counter method; conditions: SK-MEL-2, 48 h, read-out: GI; summary of the method: as §1
# NCI-H522 = test: Growth inhibition of human NCI-H522 cells at 10 uM after 48 hrs by coulter counter method; conditions: NCI-H522, 48 h, read-out: GI; summary of the method: as §1
# BT-549 = test: Growth inhibition of human BT549 cells at 10 uM after 48 hrs by coulter counter method; conditions: BT-549, 48 h, read-out: GI; summary of the method: as §1
# HT-29 = test: Growth inhibition of human HT-29 cells at 10 uM after 48 hrs by coulter counter method; conditions: HT-29, 48 h, read-out: GI; summary of the method: as §1
# SR = test: Growth inhibition of human SR cells at 10 uM after 48 hrs by coulter counter method; conditions: read-out: GI; summary of the method: as §1
# CCRF-CEM = test: Growth inhibition of human CCRF-CEM cells at 10 uM after 48 hrs by coulter counter method; conditions: read-out: GI; summary of the method: as §1
# SF-295 = test: Growth inhibition of human SF295 cells at 10 uM after 48 hrs by coulter counter method; conditions: SF-295, 48 h, read-out: GI; summary of the method: as §1
Compound,inhibition of growth at 10 µM (HCT-116) [%],inhibition of growth at 10 µM (786-0) [%],inhibition of growth at 10 µM (UACC-62) [%],inhibition of growth at 10 µM (NCI-H23) [%],inhibition of growth at 10 µM (SNB-75) [%],inhibition of growth at 10 µM (SK-MEL-28) [%],inhibition of growth at 10 µM (MDA-MB-468) [%],inhibition of growth at 10 µM (PC-3) [%],inhibition of growth at 10 µM (CAKI-1) [%],inhibition of growth at 10 µM [2] [%],inhibition of growth at 10 µM (HOP-92) [%],inhibition of growth at 10 µM (UO-31) [%],inhibition of growth at 10 µM (M14) [%],inhibition of growth at 10 µM (HL-60(TB)) [%],inhibition of growth at 10 µM (OVCAR-8) [%],inhibition of growth at 10 µM (KM12) [%],inhibition of growth at 10 µM (NCI-H226) [%],inhibition of growth at 10 µM (OVCAR-4) [%],inhibition of growth at 10 µM (IGROV-1) [%],inhibition of growth at 10 µM (A549) [%],other results
CSc1nc2ccccc2c(=O)n1-c1ccc(Cl)cc1,30,30,30,30,30,30,30,50.3,30,30,30,30,30,32,30,30,30,30,30,30,inhibition of growth at 10 µM [1]: 35.8%; inhibition of growth at 10 µM (SK-OV-3): 30%; inhibition of growth at 10 µM (MDA-MB-231): 30%; inhibition of growth at 10 µM (K562): 44.1%; inhibition of growth at 10 µM (MOLT-4): 31.4%; inhibition of growth at 10 µM (COLO 205): 30%; inhibition of growth at 10 µM (SN12C): 30%; inhibition of growth at 10 µM (SF-268): 30%; inhibition of growth at 10 µM (U-251): 30%; inhibition of growth at 10 µM (MCF7): 30%; inhibition of growth at 10 µM (T47D): 47%; inhibition of growth at 10 µM (SF-539): 30%; inhibition of growth at 10 µM (SK-MEL-2): 30%; inhibition of growth at 10 µM (NCI-H522): 30%
COc1ccc(C2NC(=O)Nc3ccc(C(=O)Nc4ccccn4)cc32)cc1 (stereo not given),30,30,30,30,30,30,30,30,30,30,30,34.3,30,30,30,30,30,30,30,30,inhibition of growth at 10 µM (BT-549): 30%; inhibition of growth at 10 µM (HT-29): 30%; inhibition of growth at 10 µM (SR): 30%; inhibition of growth at 10 µM (CCRF-CEM): 30%; inhibition of growth at 10 µM (SK-OV-3): 30%; inhibition of growth at 10 µM (MDA-MB-231): 30%; inhibition of growth at 10 µM (K562): 30%; inhibition of growth at 10 µM (MOLT-4): 30%; inhibition of growth at 10 µM (COLO 205): 30%; inhibition of growth at 10 µM (SN12C): 30%; inhibition of growth at 10 µM (SF-268): 30%; inhibition of growth at 10 µM (U-251): 30%; inhibition of growth at 10 µM (MCF7): 30%; inhibition of growth at 10 µM (T47D): 37.6%; inhibition of growth at 10 µM (SF-539): 30%; inhibition of growth at 10 µM (SK-MEL-2): 30%; inhibition of growth at 10 µM (NCI-H522): 30%
COc1ccc(C2NC(=O)Nc3ccc(CNc4ccccn4)cc32)cc1 (stereo not given),36.8,30,30,30,30,30,30,30,30,30,30,30,30,30,30,30,30,30,30,30,inhibition of growth at 10 µM (BT-549): 30%; inhibition of growth at 10 µM (HT-29): 30%; inhibition of growth at 10 µM (SR): 30%; inhibition of growth at 10 µM (CCRF-CEM): 30%; inhibition of growth at 10 µM (SK-OV-3): 30%; inhibition of growth at 10 µM (MDA-MB-231): 30.2%; inhibition of growth at 10 µM (K562): 30%; inhibition of growth at 10 µM (MOLT-4): 30%; inhibition of growth at 10 µM (COLO 205): 30%; inhibition of growth at 10 µM (SN12C): 30%; inhibition of growth at 10 µM (SF-268): 30%; inhibition of growth at 10 µM (U-251): 30%; inhibition of growth at 10 µM (MCF7): 30%; inhibition of growth at 10 µM (T47D): 33.1%; inhibition of growth at 10 µM (SF-539): 30%; inhibition of growth at 10 µM (SK-MEL-2): 30%; inhibition of growth at 10 µM (NCI-H522): 30%
COc1ccc(-n2c(Nc3cc(O)[nH]c(=O)n3)nc3ccccc3c2=O)cc1,–,–,–,–,–,–,–,–,–,–,–,–,–,–,–,–,–,–,–,–,inhibition of growth at 10 µM (SF-295): 80.8%
CCn1c(Nc2cc(O)nc(S)n2)nc2ccccc2c1=O,–,–,–,–,–,–,–,–,–,–,–,–,–,–,–,–,–,–,–,–,inhibition of growth at 10 µM (SF-295): 59.9%

# Reference: ChEMBL document CHEMBL1629431, “Synthesis and antitumor activity of some 2, 3-disubstituted quinazolin-4(3H)-ones and 4, 6- disubstituted- 1, 2, 3, 4-tetrahydroquinazolin-2H-ones” (2010)
